Reference: ChEMBL document CHEMBL3351780, “Novel hybrids of metronidazole and quinolones: synthesis, bioactive evaluation, cytotoxicity, preliminary antimicrobial mechanism and effect of metal ions on their transportation by human serum albumin” (Eur J Med Chem, 2014)
≈ marks a conversion by molar mass, not a printed value.

Experiments:
Type in all cases: functional
Staphylococcus aureus [1] = experiment: Antibacterial activity against methicillin-resistant Staphylococcus aureus N315 by two-fold serial dilution method
How it was run: (§1)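 MIC read as the lowest concentration giving complete growth inhibition. Two-fold serial dilutions were made in 96-well plates following NCCLS, giving a series down to 0.5 µg/mL (…32, 16, 8, 4, 2, 1, 0.5). Plates were inoculated and incubated at 37 °C for 24 h. A DMSO-with-inoculum control without drug was included. Growth was monitored visually and spectrophotometrically, in triplicate.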

Micrococcus luteus = experiment: Antibacterial activity against Micrococcus luteus by two-fold serial dilution method
How it was run: (§2)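 Standard two-fold serial dilution in 96-well microtest plates following NCCLS. Top dilutions printed as 32, 16, 8, 4, 2, 1, 0.5 ug/mL. Wells inoculated and held at 37 °C for 24 h. Growth judged visually and by spectrophotometer, in triplicate. MIC is the lowest concentration giving complete growth inhibition.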

Pichia norvegensis = experiment: Antifungal activity against Candida mycoderma after 24 hrs by microbroth dilution method
Shigella dysenteriae = experiment: Antibacterial activity against Shigella dysenteriae by two-fold serial dilution method; how it was run: as §1
Pseudomonas aeruginosa = experiment: Antibacterial activity against Pseudomonas aeruginosa by two-fold serial dilution method; how it was run: as §2
Cyberlindnera jadinii = experiment: Antifungal activity against Candida utilis after 24 hrs by microbroth dilution method; conditions: Williopsis jadinii
How it was run: (§3)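 Spore suspension prepared in sterile distilled water from one-day-old cultures on Sabouraud agar, final 1-5 x 10^3 spores/mL. Compounds were serially diluted in RPMI 1640 to give eleven dilutions. Incubation at 35 °C for 24 h. Growth read visually and spectrophotometrically, in triplicate. MIC is the lowest concentration with complete inhibition.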

Bacillus spizizenii = experiment: Antibacterial activity against Bacillus subtilis ATCC 6633 by two-fold serial dilution method; how it was run: as §2
[2] = Antibacterial activity against Eberthella typhosa by two-fold serial dilution method; how it was run: as §1
Saccharomyces cerevisiae = experiment: Antifungal activity against Saccharomyces cerevisiae after 24 hrs by microbroth dilution method; how it was run: as §3
Candida albicans = experiment: Antifungal activity against Candida albicans ATCC 76615 after 24 hrs by microbroth dilution method; conditions: ATCC 76615, 24 h; how it was run: as §3
Staphylococcus aureus [3] = experiment: Antibacterial activity against Staphylococcus aureus ATCC 25923 by two-fold serial dilution method; how it was run: as §2
Escherichia coli = experiment: Antibacterial activity against Escherichia coli DH52 by two-fold serial dilution method; how it was run: as §2

Row | Compound | MIC (Staphylococcus aureus [1]) [µg/mL] | MIC (Micrococcus luteus) [µg/mL] | MIC (Pichia norvegensis) [µg/mL] | MIC (Shigella dysenteriae) [µg/mL] | MIC (Pseudomonas aeruginosa) [µg/mL] | MIC (Cyberlindnera jadinii) [µg/mL] | MIC (Bacillus spizizenii) [µg/mL] | MIC [2] [µg/mL] | MIC (Saccharomyces cerevisiae) [µg/mL] | MIC (Candida albicans) [µg/mL] | MIC (Staphylococcus aureus [3]) [µg/mL] | MIC (Escherichia coli) [µg/mL]
1 | CCOC(=O)c1cn(CC(O)Cn2c([N+](=O)[O-])cnc2C)c2ccc(C)cc2c1=O (racemic) | 8 (≈ 19.3 µM) | 16 (≈ 38.6 µM) | 256 (≈ 618 µM) | 4 (≈ 9.65 µM) | 8 (≈ 19.3 µM) | 256 (≈ 618 µM) | 8 (≈ 19.3 µM) | 8 (≈ 19.3 µM) | 4 (≈ 9.65 µM) | 2 (≈ 4.83 µM) | 8 (≈ 19.3 µM) | 4 (≈ 9.65 µM)
2 | CCOC(=O)c1cn(CC(O)Cn2cnc([N+](=O)[O-])c2)c2cc(C(F)(F)F)ccc2c1=O (racemic) | 4 (≈ 8.8 µM) | 8 (≈ 17.6 µM) | 32 (≈ 70.4 µM) | 16 (≈ 35.2 µM) | 64 (≈ 141 µM) | 16 (≈ 35.2 µM) | 4 (≈ 8.8 µM) | 64 (≈ 141 µM) | 16 (≈ 35.2 µM) | 16 (≈ 35.2 µM) | 8 (≈ 17.6 µM) | 128 (≈ 282 µM)
3 | CCOC(=O)c1cn(CC2CO2)c2cc(Cl)c(F)cc2c1=O (racemic) | 8 (≈ 24.6 µM) | 64 (≈ 196 µM) | 1 (≈ 3.07 µM) | 128 (≈ 393 µM) | 32 (≈ 98.2 µM) | 512 (≈ 1570 µM) | 128 (≈ 393 µM) | 8 (≈ 24.6 µM) | 4 (≈ 12.3 µM) | 64 (≈ 196 µM) | 128 (≈ 393 µM) | 64 (≈ 196 µM)
4 | CCOC(=O)c1cn(CC(O)Cn2c([N+](=O)[O-])cnc2C)c2ccc(F)cc2c1=O (racemic) | 4 (≈ 9.56 µM) | 8 (≈ 19.1 µM) | 128 (≈ 306 µM) | 8 (≈ 19.1 µM) | 16 (≈ 38.2 µM) | 128 (≈ 306 µM) | 8 (≈ 19.1 µM) | 4 (≈ 9.56 µM) | 32 (≈ 76.5 µM) | 64 (≈ 153 µM) | 16 (≈ 38.2 µM) | 8 (≈ 19.1 µM)
5 | CCOC(=O)c1cn(CC2CO2)c2ccc(OC)cc2c1=O (racemic) | 64 (≈ 211 µM) | 128 (≈ 422 µM) | 32 (≈ 106 µM) | 64 (≈ 211 µM) | 32 (≈ 106 µM) | 512 (≈ 1690 µM) | 16 (≈ 52.8 µM) | 1 (≈ 3.3 µM) | 4 (≈ 13.2 µM) | 64 (≈ 211 µM) | 32 (≈ 106 µM) | 16 (≈ 52.8 µM)
6 | CCOC(=O)c1cn(CC(O)Cn2cnc([N+](=O)[O-])c2)c2ccc(OC)cc2c1=O (racemic) | 4 (≈ 9.61 µM) | 512 (≈ 1230 µM) | 512 (≈ 1230 µM) | 32 (≈ 76.9 µM) | 64 (≈ 154 µM) | 8 (≈ 19.2 µM) | 64 (≈ 154 µM) | 256 (≈ 615 µM) | 4 (≈ 9.61 µM) | 16 (≈ 38.4 µM) | 4 (≈ 9.61 µM) | 2 (≈ 4.8 µM)
7 | CCOC(=O)c1cn(CC2CO2)c2ccc(C)cc2c1=O (racemic) |  |  | 8 (≈ 27.8 µM) |  |  |  | 64 (≈ 223 µM) | 2 (≈ 6.96 µM) |  |  |  | 
8 | CCOC(=O)c1cn(CC(O)Cn2cnc([N+](=O)[O-])c2)c2c(Cl)cc(Cl)cc2c1=O (racemic) | 64 (≈ 141 µM) | 8 (≈ 17.6 µM) | 64 (≈ 141 µM) | 8 (≈ 17.6 µM) | 16 (≈ 35.1 µM) | 256 (≈ 562 µM) | 4 (≈ 8.79 µM) | 16 (≈ 35.1 µM) | 32 (≈ 70.3 µM) | 64 (≈ 141 µM) | 32 (≈ 70.3 µM) | 16 (≈ 35.1 µM)
9 | CCOC(=O)c1cn(CC(O)Cn2cnc([N+](=O)[O-])c2)c2c(F)cccc2c1=O (racemic) | 8 (≈ 19.8 µM) | 64 (≈ 158 µM) | 256 (≈ 633 µM) | 16 (≈ 39.6 µM) | 32 (≈ 79.1 µM) | 16 (≈ 39.6 µM) | 32 (≈ 79.1 µM) | 32 (≈ 79.1 µM) | 256 (≈ 633 µM) | 128 (≈ 317 µM) | 256 (≈ 633 µM) | 32 (≈ 79.1 µM)
10 | CCOC(=O)c1cn(CC(O)Cn2c([N+](=O)[O-])cnc2C)c2c(Cl)cc(Cl)cc2c1=O (racemic) | 32 (≈ 68.2 µM) | 16 (≈ 34.1 µM) | 64 (≈ 136 µM) | 8 (≈ 17 µM) | 16 (≈ 34.1 µM) | 256 (≈ 546 µM) | 8 (≈ 17 µM) | 8 (≈ 17 µM) | 128 (≈ 273 µM) | 64 (≈ 136 µM) | 16 (≈ 34.1 µM) | 16 (≈ 34.1 µM)
